Laboratory results taken from ChEMBL document CHEMBL1154191, “Evaluation of spirocyclic 3-(3-fluoropropyl)-2-benzofurans as sigma1 receptor ligands for neuroimaging with positron emission tomography” (J Med Chem, 2009).

How the values were obtained:
[1] = test system: Liver; experiment: Biodistribution in CD1 mouse liver assessed per gram of wet tissue at 400 to 600 kBq, iv after 5 mins post-injection by gamma counting; assay type: ADME, organism-based; conditions: in vivo
Procedure, shortened: (§1)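 Female CD-1 mice (~8-12 weeks, 20-28 g), habituated ≥48 h and fasted 24 h with water available. The [18F] tracer (>150 GBq/μmol at end of synthesis) was given in 200 μL saline into the tail vein of conscious animals. At each time point, n=4-5, mice were anaesthetised, blood and urine sampled, then killed by cervical dislocation. Organs were weighed and γ-counted, and values calculated as % ID/g wet tissue.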

[2] = Ratio of drug level in cerebellum to plasma in CD1 mouse at 400 to 600 kBq, iv after 30 mins post-injection; assay type: ADME, organism-based
Procedure, shortened: (§2)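 Female CD-1 mice (~8-12 weeks, 20-28 g), fasted 24 h with free water; 400-600 kBq tracer in 200 μL saline by tail vein into conscious animals. Killed at set times pi (n=4-5 per time); blood and organs weighed, γ-counted, expressed as % ID/g wet tissue; ratio from cerebellum and plasma uptake.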

[3] = Biodistribution in CD1 mouse gonad assessed per gram of wet tissue at 400 to 600 kBq, iv after 60 mins post-injection by gamma counting in presence of 1 mg/kg, ip sigma 1/sigma 2 receptor antagonist haloperidol treated before compound addition; assay type: organism-based; parameters: dose 1 mg/kg, route intravenous; conditions: in vivo, 1 h
Procedure, shortened: (§3)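 Blocking arm in fasted female CD-1 mice (n=5). […] Animals were killed at 60 min post-injection, and organs were weighed and γ-counted as % ID/g wet tissue. Percent change was taken against the 60 min control group, with two-tailed unpaired Student's t test.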

[4] = Biodistribution in CD1 mouse gonad assessed per gram of wet tissue at 400 to 600 kBq, iv after 5 mins post-injection by gamma counting; assay type: ADME, organism-based; conditions: in vivo
Procedure, shortened: (§4)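 Female CD-1 mice (~8-12 weeks, 20-28 g) were fasted 24 h with free water. Conscious mice got 400-600 kBq [¹⁸F] tracer in saline by tail vein. At 5, 30, 60 or 120 min (n=4-5 per time) they were anesthetized, blood and urine sampled, then killed by cervical dislocation. Organs were weighed and γ-counted, giving % ID/g wet tissue.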

[5] = test system: Lung; experiment: Biodistribution in CD1 mouse lung assessed per gram of wet tissue at 400 to 600 kBq, iv after 5 mins post-injection by gamma counting; assay type: ADME, organism-based; conditions: in vivo; procedure, shortened: as §1
[6] = test system: Heart; experiment: Biodistribution in CD1 mouse heart assessed per gram of wet tissue at 400 to 600 kBq, iv after 120 mins post-injection by gamma counting; assay type: ADME, organism-based; conditions: in vivo, 2 h; procedure, shortened: as §4
[7] = test system: Spleen; experiment: Biodistribution in CD1 mouse spleen assessed per gram of wet tissue at 400 to 600 kBq, iv after 60 mins post-injection by gamma counting in presence of 1 mg/kg, ip sigma 1/sigma 2 receptor antagonist haloperidol treated before compound addition; assay type: organism-based; parameters: route intravenous; conditions: in vivo, 1 h
Procedure, shortened: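 They were killed at 60 min pi, and organs were weighed and γ-counted as % ID/g wet tissue. Comparison with controls used Student's t test (independent, two-tailed).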

[8] = test system: Kidney; experiment: Biodistribution in CD1 mouse kidney assessed per gram of wet tissue at 400 to 600 kBq, iv after 30 mins post-injection by gamma counting; assay type: ADME, organism-based; conditions: in vivo, 0.5 h; procedure, shortened: as §4
[9] = test system: Spleen; experiment: Biodistribution in CD1 mouse spleen assessed per gram of wet tissue at 400 to 600 kBq, iv after 60 mins post-injection by gamma counting; assay type: ADME, organism-based; conditions: in vivo, 1 h; procedure, shortened: as §1
[10] = test system: Pancreas; experiment: Biodistribution in CD1 mouse pancreas assessed per gram of wet tissue at 400 to 600 kBq, iv after 30 mins post-injection by gamma counting; assay type: ADME, organism-based; conditions: in vivo, 0.5 h; procedure, shortened: as §1
[11] = Metabolic stability in CD1 mouse brain at 200 to 300 MBq, iv after 60 mins post-injection by supelcosil C18 HPLC and TLC-radiochromatography; assay type: ADME, organism-based; conditions: read-out: Stability
Procedure, shortened: (§5)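 Mice received 200-300 MBq [18F] tracer in 200 μL 0.9% saline via the tail vein, and samples were taken at 45 and 60 min (n=2 per time). Plasma was obtained by centrifugation (2000g, 4 °C, 10 min); brain and liver were homogenised in ice-cold 50 mM TRIS-HCl pH 7.4. Samples were precipitated with ice-cold MeCN and centrifuged (4000g, 4 °C, 15 min), and supernatants were analysed by gradient radio-HPLC and radio-TLC, with HPLC fractions γ-counted.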

[12] = test system: Blood; experiment: Biodistribution in CD1 mouse blood assessed per gram of wet tissue at 400 to 600 kBq, iv after 5 mins post-injection by gamma counting; assay type: ADME, organism-based; conditions: in vivo; procedure, shortened: as §4
[13] = test system: Liver; experiment: Metabolic stability in CD1 mouse liver homogenate assessed as formation of 3-(3-Fluoropropyl)-3H-spiro[[2]benzofuran-1,4'-piperidine], 4-((3-(3-fluoropropyl)-3H-spiro[isobenzofuran-1,4'-piperidine]-1'-yl)methyl)phenol and 1-(1'-benzyl-3H-spiro[isobenzofuran-1,4'-piperidine]-3-yl)-3-fluoropropan-2-ol at 200 to 300 MBq, iv after 45 mins postinjection by radio-HPLC and radio-TLC; assay type: ADME, organism-based; conditions: in vivo, 0.75 h; procedure, shortened: as §5
[14] = Chemical stability in solution of 0.9% NaCl, phosphate buffer saline and Tris-HCl up to 120 mins; assay type: physicochemical; conditions: 2 h
[15] = test system: Stomach; experiment: Biodistribution in CD1 mouse stomach assessed per gram of wet tissue at 400 to 600 kBq, iv after 30 mins post-injection by gamma counting; assay type: ADME, organism-based; conditions: in vivo, 0.5 h; procedure, shortened: as §1
[16] = test system: Femur; experiment: Biodistribution in CD1 mouse femur assessed per gram of wet tissue at 400 to 600 kBq, iv after 120 mins post-injection by gamma counting; assay type: ADME, organism-based; conditions: in vivo, 2 h; procedure, shortened: as §4
[17] = test system: Blood; experiment: Biodistribution in CD1 mouse blood assessed per gram of wet tissue at 400 to 600 kBq, iv after 120 minspost-injection by gamma counting; assay type: ADME, organism-based; conditions: in vivo, 2 h; procedure, shortened: as §4
[18] = test system: Intestine; experiment: Biodistribution in CD1 mouse intestine assessed per gram of wet tissue at 400 to 600 kBq, iv after 120 mins post-injection by gamma counting; assay type: ADME, organism-based; conditions: in vivo, 2 h; procedure, shortened: as §4
[19] = Biodistribution in CD1 mouse gonad assessed per gram of wet tissue at 400 to 600 kBq, iv after 30 mins post-injection by gamma counting; assay type: ADME, organism-based; conditions: in vivo, 0.5 h; procedure, shortened: as §4
[20] = Biodistribution in CD1 mouse adrenal gland assessed per gram of wet tissue at 400 to 600 kBq, iv after 120 mins post-injection by gamma counting; assay type: ADME, organism-based; conditions: in vivo, 2 h; procedure, shortened: as §4
[21] = test system: Liver; experiment: Biodistribution in CD1 mouse liver assessed per gram of wet tissue at 400 to 600 kBq, iv after 120 mins post-injection by gamma counting; assay type: ADME, organism-based; conditions: in vivo, 2 h; procedure, shortened: as §4
[22] = test system: Muscle tissue; experiment: Biodistribution in CD1 mouse muscle assessed per gram of wet tissue at 400 to 600 kBq, iv after 5 mins post-injection by gamma counting; assay type: ADME, organism-based; conditions: in vivo; procedure, shortened: as §1
[23] = Biodistribution in CD1 mouse adrenal gland assessed per gram of wet tissue at 400 to 600 kBq, iv after 60 mins post-injection by gamma counting in presence of 1 mg/kg, ip sigma 1/sigma 2 receptor antagonist haloperidol treated before compound addition; assay type: organism-based; parameters: dose 1 mg/kg, route intravenous; conditions: in vivo, 1 h; procedure, shortened: as §3
[24] = test system: Heart; experiment: Biodistribution in CD1 mouse heart assessed per gram of wet tissue at 400 to 600 kBq, iv after 5 mins post-injection by gamma counting; assay type: ADME, organism-based; conditions: in vivo; procedure, shortened: as §4
[25] = Biodistribution in CD1 mouse thymus assessed per gram of wet tissue at 400 to 600 kBq, iv after 30 mins post-injection by gamma counting; assay type: ADME, organism-based; conditions: in vivo, 0.5 h; procedure, shortened: as §1
[26] = Ratio of drug level in cerebellum to plasma in CD1 mouse at 400 to 600 kBq, iv after 60 mins post-injection; assay type: ADME, organism-based; procedure, shortened: as §2
[27] = Biodistribution in CD1 mouse adrenal gland assessed per gram of wet tissue at 400 to 600 kBq, iv after 60 mins post-injection by gamma counting; assay type: ADME, organism-based; conditions: in vivo, 1 h; procedure, shortened: as §4

Work on `[18F]CCCC1OC2(CCN(Cc3ccccc3)CC2)c2ccccc21` (configuration not stated) yielded a Drug uptake [1] of 5.54 %ID, a Kp at 0.5 h [2] of 3.86 and a Drug uptake [3] of 4.92 %ID. For the same molecule, the Drug uptake [4] was 3.4 %ID, the Drug uptake [5] was 16.2 %ID and the Drug uptake [6] was 1.52 %ID. For the same molecule, the Drug uptake [7] was 1.89 %ID, the Drug uptake [8] was 7.49 %ID and the Drug uptake [9] was 5.56 %ID. For the same molecule, the Drug uptake [10] was 12.8 %ID, the remaining at 1 h [11] was ≥ 95% and the Drug uptake [12] was 1.44 %ID. For the same molecule, the Activity [13] was 45%, the Stability [14] was “Stable” and the Drug uptake [15] was 5.13 %ID. For the same molecule, the Drug uptake [16] was 6.64 %ID, the Drug uptake [17] was 0.48 %ID and the Drug uptake [18] was 9.03 %ID. It also gave a Drug uptake [19] of 4.11 %ID, a Drug uptake [20] of 5.86 %ID and a Drug uptake [21] of 2.93 %ID. It also gave a Drug uptake [22] of 2.18 %ID, a Drug uptake [23] of 5.72 %ID and a Drug uptake [24] of 6.52 %ID. The Drug uptake [25] was 3.26 %ID, the Kp at 1 h [26] was 5.75 and the Drug uptake [27] was 7.78 %ID.
